Published values of several laboratories.
Compare with care: the assays were run in different laboratories.
Target: Cholinesterase (BCHE, Equus caballus, UniProt P81908)
Observed: enzyme activity
Action: inhibitor

Structure (SMILES)	technique	IC50
CC=C1[C@H]2C=C(C)C[C@]1(N)c1cc(CC)c(=O)[nH]c1C2	Ellman	60.4 µM
CC(=O)N1CCN(c2nccc(NCCc3ccccc3)n2)CC1		> 100 µM
C#CCNc1nc(NCCCCC2CCN(Cc3ccccc3)CC2)c(C#N)cc1C#N	Ellman	0.511 µM
CC=C1[C@H]2C=C(C)C[C@]1(N)c1cc(C)c(=O)[nH]c1C2	Ellman	486 µM
CCOc1ccc(C=NNC(=S)NCC(=O)c2ccc(Cl)cc2Cl)cc1	Ellman	331 µM
C#CCN(C)c1nc(NCCCCC2CCN(Cc3ccccc3)CC2)c(C#N)c(-c2ccccc2)c1C#N	Ellman	0.22 µM
CC(C)(C)OC(=O)N1CCN(c2nccc(NCc3ccccc3)n2)CC1		> 100 µM
CCOc1ccc(C=NNC(=S)NCC(=O)c2ccc(-c3ccccc3)cc2)cc1	Ellman	501 µM
O=C(NCCCNc1c2c(nc3ccccc13)CCCC2)c1ccccc1O	Ellman	0.129 µM
CC=C1[C@H]2C=C(C)C[C@]1(N)c1ccc(OC)nc1C2	Ellman	904 µM
CCOc1ccc(C=NNC(=S)NCC(=O)c2cccc(C)c2)cc1	Ellman	300 µM
